Tests used:
Format in all cases: functional, cell-based
[1] = test system: SK-OV-3; assay: Cytotoxicity against human SKOV3 cells after 48 hrs by MTT assay; conditions: SK-OV-3, 48 h
Procedure, shortened: (§1)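 Cells in RPMI-1640 with 10% heat-inactivated calf serum, penicillin/streptomycin, 5% CO2, 37 °C. Seeded at 5×10³ per well and exposed to six concentrations of 0.01–1000 for 48 h. Then 0.5% MTT for 4 h at 37 °C, formazan dissolved in DMSO, absorbance read at 570 nm. Inhibition calculated as (1 − treated/control absorbance)×100. IC50 is the concentration giving 50% inhibition; mean ± SD of three observations.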

[2] = test system: Bel-7402; assay: Cytotoxicity against human Bel7402 cells after 48 hrs by MTT assay; conditions: Bel-7402, 48 h; procedure, shortened: as §1
[3] = test system: BGC-823; assay: Cytotoxicity against human BGC823 cells after 48 hrs by MTT assay; conditions: BGC-823, 48 h; procedure, shortened: as §1
[4] = test system: A549; assay: Cytotoxicity against human A549 cells after 48 hrs by MTT assay; conditions: A549, 48 h; procedure, shortened: as §1
[5] = test system: HT-29; assay: Cytotoxicity against human HT-29 cells after 48 hrs by MTT assay; conditions: HT-29, 48 h; procedure, shortened: as §1

Row | SMILES | IC50 [1] [µM] | IC50 [2] [µM] | IC50 [3] [µM] | IC50 [4] [µM] | IC50 [5] [µM]
1 | C/C(=C/C[C@@]12OC(C)(C)[C@@H]3C[C@@H](C=C4C(=O)c5c(O)c6c(c(C/C=C(\C)CO)c5O[C@]431)O[C@](C)(CC/C=C(\C)C=O)C=C6)C2=O)C(=O)O | 1.84 | 15 | 6.75 | 20.5 | 2.08
2 | COC(=O)/C(C)=C\C[C@@]12OC(C)(C)[C@@H]3C[C@@H](C=C4C(=O)c5c(OC)c6c(c(CC=C(C)C)c5O[C@]431)O[C@](C)(CC/C=C(\C)COC(C)=O)C=C6)C2=O | 15.8 | 3.6 | 1.42 | 5.25 | 2.41
3 | C/C(=C/C[C@@]12OC(C)(C)[C@@H]3C[C@@H](C=C4C(=O)c5c(O)c6c(c(CC7OC7(C)C)c5O[C@]431)O[C@](C)(CCC1OC1(C)C)C=C6)C2=O)C(=O)O (stereo not given in full) | 0.76 | 3.73 | 4.38 | 1.56 | 2.08
4 | COC(=O)/C(C)=C\C[C@@]12OC(C)(C)[C@@H]3C[C@@H](C=C4C(=O)c5c(OC)c6c(c(CC=C(C)C)c5O[C@]431)O[C@](C)(CC[C@@H](O)C(C)(C)O)C=C6)C2=O | > 100 | > 100 | > 100 | > 100 | > 100
5 | CC(C)=CCC[C@]1(C)C=Cc2c(O)c3c(c(C/C=C(\C)CO)c2O1)O[C@]12C(=C[C@@H]4C[C@H]1C(C)(C)O[C@@]2(C/C=C(/C)C(=O)O)C4=O)C3=O | 1.61 | 4.01 | 4.89 | 5.87 | 2.66
